Compounds with a hit are over-represented: about 3.8% of the library has one in this group of screens.
RGS4 block = inhibitors of human RGS4; B-score at 10 µM; 0.45% of 310,000 active; P49798; HEK293 M3R/RGS4 inducible, Fluo-4 calcium flux; hits give high values; triggered by carbachol at its EC20;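 active = B-score, a plate-corrected calcium signal, over three deviations above library mean, with baseline fluorescence within five deviations of library mean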;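 note: RGS4 expression induced by doxycycline in cells with stable M3 receptor; B-score is computed from the integrated fluorescence ratio over baseline after carbachol; higher B-score means a larger calcium signal and so more RGS4 inhibition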
Target sequence (P49798 whole entry, looked up): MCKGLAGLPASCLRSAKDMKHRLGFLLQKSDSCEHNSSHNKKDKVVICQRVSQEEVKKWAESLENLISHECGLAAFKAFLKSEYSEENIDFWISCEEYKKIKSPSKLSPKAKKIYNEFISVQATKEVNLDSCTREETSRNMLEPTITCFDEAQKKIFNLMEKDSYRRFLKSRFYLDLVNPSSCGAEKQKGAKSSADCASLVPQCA
MrgX1 ag = human MrgX1 receptor agonism, primary screen; MrgX1-HEK293 cells, Fluo-4 calcium fluorescence, agonist mode; hits give high values; B-score at 10 µM; 0.44% of 310,000 active; AID 588627;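 active = calcium response B-score plate-corrected fluorescence ratio at least 3 library SD, with starting fluorescence B-score inside 5 SD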
Target sequence (Q96LB2 whole entry, looked up): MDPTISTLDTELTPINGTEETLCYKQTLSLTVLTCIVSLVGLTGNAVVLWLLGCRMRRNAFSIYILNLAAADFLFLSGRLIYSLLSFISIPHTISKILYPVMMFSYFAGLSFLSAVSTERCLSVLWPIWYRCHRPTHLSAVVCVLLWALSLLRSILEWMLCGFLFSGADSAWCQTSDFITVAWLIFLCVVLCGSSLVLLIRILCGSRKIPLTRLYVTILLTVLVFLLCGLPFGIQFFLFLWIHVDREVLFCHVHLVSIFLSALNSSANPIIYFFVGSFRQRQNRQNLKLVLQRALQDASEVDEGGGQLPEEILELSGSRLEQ
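Test system: HEK293 cells stably expressing human MrgX1 receptor; Input: fifteen thousand cells per well; Dosing: compound delivered in addition one of three; Schedule: overnight seeding, then 1 h dark dye loading; Technique: Fluo-4 NW calcium fluorescence; Measure: B-scored fluorescence response ratio; Controls: positive and negative controls per plate.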
MrgX1 PAM = human MrgX1 positive allosteric modulation, primary screen; Q96LB2; 0.63% of 310,000 active; MrgX1-HEK293, Fluo-4 calcium flux, FDSS; hits give high values; AID 588675; B-score at 10 µM;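 active = plate-corrected calcium response at least 3 library SD above typical, normal starting fluorescence, not activating the receptor alone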;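 note: compound read alongside a low EC10 to EC30 dose of BAM8-22 agonist; peak minus trough fluorescence over baseline measured at the second addition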
MrgX1 antagonist = blocks BAM8-22 activation of human MrgX1 receptor; AID 588676; MRGX1-HEK293 calcium flux, Fluo-4, BAM8-22 antagonism; hits give low values; B-score at 10 µM; Q96LB2; 1.3% of 310,000 active;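 active = calcium-response B-score plate-corrected more than 3 library SD below zero, starting fluorescence within 5 deviations, no agonist response on first addition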;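 note: peak minus trough fluorescence over baseline after final BAM8-22 challenge near maximal dose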
RGS4 pot = potentiators or activators of RGS4. HEK293 M3R/inducible RGS4, carbachol calcium flux Fluo4; hits give low values. AID 463111. 0.92% of 310,000 active. B-score at 10 µM;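 active = B-score of the integrated calcium signal more than 4 SD below the library mean, with starting fluorescence not abnormally high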;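 note: negative B-score means reduced calcium response which marks RGS4 activation or potentiation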
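Assay system: HEK293 FlpIn-TREx cells, stable M3R, doxycycline-inducible RGS4 / Probe or stimulus: carbachol, ECmax concentration / Times: overnight RGS4 induction, 30 min dye load 37 °C, 20 min compound RT / Signal: kinetic calcium fluorescence imaging with Fluo4-AM dye, 2 µM / Measure: Agonist-evoked peak-minus-minimum fluorescence over baseline, integrated ratio, B score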
Lipid droplet = hepatic lipid droplet formation modulation. 0.4% of 240,000 active. AML12 mouse hepatocytes, oleate lipid droplets, BODIPY imaging. inhibition, % at 6.5 µM;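 active = lipid droplet intensity inhibited by at least 50%, with more than 500 cells counted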
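material = mouse AML12 hepatocyte cell line, fixed after treatment | also added = 100 µM oleic acid challenge | doses = compound at 6.5 µM only | schedule = overnight exposure | technique = Image-based BODIPY and DAPI two-channel analysis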
Lipid drop inh = hepatic lipid droplet formation inhibition, confirmed. 65% of 870 active. AML12 mouse hepatocytes, BODIPY lipid droplet imaging; droplets induced with 100 µM oleic acid. shares compounds with Lipid droplet. inhibition, % at 5.2 µM;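 active = inhibition of lipid droplet metric at least 50%, with more than 300 cells in each of four replicates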
AML12 tox img = AML12 hepatocyte cytotoxicity (counter-screen); shares compounds with Lipid droplet; AML12 mouse hepatocytes, DAPI nuclear morphology cytotoxicity imaging; hits give high values; cells fed 100 µM oleate overnight; z-score at 5 µM; 3% of 870 active; AID 463200; in the data active = z-score above about 6.3;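 note: compound exposure lasted overnight at 37 °C before fixation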
AML12 tox conf = confirmation of cytotoxicity in AML12 mouse hepatocytes; cytotoxicity, % at 50 µM; shares compounds with Lipid droplet; AML12 mouse hepatocyte viability, ATP luminescence; cells loaded with 100 µM oleic acid; 530 tested, under 10 active;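 active = cytotoxicity above 50% in each of four replicates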;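 note: compound exposure lasted overnight at 37 °C before the ATP read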
Each line names hits and unclear results; the compound was inactive in the other large screens (follow-up assays come after a bar, where shown).

COc1ccc(OC)c(/C=C/C(=O)N(C)CC(=O)Nc2cc(C)ccc2C)c1	Lipid droplet 60 | Lipid drop inh 95 | AML12 tox img inactive | AML12 tox conf inactive
N#CC1=C(N)Oc2cc(O)c(C=Nc3ccccc3)cc2C1c1ccccc1 (configuration not stated)	none
Cc1ccc(C(=O)/C=C/c2ccc(Br)cc2)o1	none (no result: Lipid droplet)
O=C(COC(=O)c1cc(-c2cccs2)nn1-c1ccccc1)Nc1ccc(F)c([N+](=O)[O-])c1	none
COc1cc(/C=C2/C(=O)NN(c3ccc(C)c(Cl)c3)C2=O)cc([N+](=O)[O-])c1O	none
COc1ccc(OC)c(/C=C/C(=O)N(C)CC(=O)Nc2ccc(C)cc2)c1	Lipid droplet 59 | Lipid drop inh 77 | AML12 tox img inactive | AML12 tox conf inactive
Cc1cccc(-n2ncc3c2CCCC3NC(=O)C2(C(N)=O)CC2)c1C (configuration not stated)	none
COc1cccc(-c2nc(NCc3ccccc3)c3ccccc3n2)c1O	Lipid droplet 69 | Lipid drop inh 55 | AML12 tox img inactive | AML12 tox conf inactive
Cc1[nH]c2ccccc2c1/C=N/Nc1ccccc1[N+](=O)[O-]	Lipid droplet 85 | Lipid drop inh 114 | AML12 tox img inactive
CC1(OC(=O)CCc2ccccc2)C(=O)C=C2C=C(c3ccc(C#N)cc3)N(CCc3c[nH]c4ccccc34)C=C2C1=O (configuration not stated)	Lipid droplet 60 | Lipid drop inh inactive | AML12 tox img inactive
Cc1ccc(CN2CCN(/N=C/c3ccc(C(=O)O)cc3)CC2)cc1	none
CCOc1ccc(-n2c(SCC(=O)Nc3ccc(CC)cc3)nc3n[nH]c(C)c3c2=N)cc1	Lipid droplet 51 | Lipid drop inh inactive | AML12 tox img inactive
c1ccc(OCc2noc(CN3CCC(C4CCCCC4)C3)n2)cc1 (configuration not stated)	none
COc1ccc(C(C(=O)NC(C)(C)C)N(Cc2cccs2)C(=O)CCC(=O)Nc2cc(C)on2)cc1 (configuration not stated)	Lipid droplet 107 | Lipid drop inh 88 | AML12 tox img inactive | AML12 tox conf inactive
Cc1cc2c(cc1C)C(c1ccsc1)CC(=O)N2 (configuration not stated)	none
Cc1ccc(OCC(=O)NCc2ccc3c(c2)OCO3)c([N+](=O)[O-])n1	Lipid droplet 58 | Lipid drop inh inactive | AML12 tox img inactive
C#CCOCCOCCOCCNc1nc(N2CCN(C(=O)CCCCCCCCCCNC(=O)Cn3cc(C[C@@H](C)O)nn3)CC2)nc(N2CCN(C(=O)CCCCCCCCCCNC(=O)[C@H](CCCCN)n3cc(C[C@@H](C)CC)nn3)CC2)n1	none (no result: RGS4 block, RGS4 pot, Lipid droplet)
Cc1ccccc1C(=O)NC1CCN(Cc2nnnn2C2CCCC2)CC1	Lipid droplet 63 | Lipid drop inh inactive | AML12 tox img inactive
O=C(N/N=C/c1cc2cc3c(cc2nc1Cl)OCCO3)c1ccccc1O	none
O=C(Nc1ccc(Cl)cc1)Nc1ccccc1Sc1ncc([N+](=O)[O-])s1	none
COc1ccc(CCNC(=O)c2ccc(CNc3nc(=S)[nH]c4ccccc34)cc2)cc1OC	Lipid droplet 52 | Lipid drop inh 101 | AML12 tox img inactive | AML12 tox conf inactive
CSc1ccccc1NC(=O)C1=CC(c2cccs2)=NS(=O)(=O)N1C	Lipid droplet 74 | Lipid drop inh 105 | AML12 tox img inactive | AML12 tox conf inactive
COCCCn1c(-c2ccc(OC)cc2)nc2c1c(=O)[nH]c(=O)n2Cc1ccccc1	none
O=C(c1ccc(S(=O)(=O)N2CCOCC2)cc1)N1CCN(c2cccc(Cl)c2)CC1	none
O=C(NC1CCCc2c1cnn2-c1cc(F)cc(F)c1)c1ccncc1 (configuration not stated)	none
COc1ccc(CCNC(=O)c2cc3c(F)cccc3s2)cc1OC	Lipid droplet 77 | Lipid drop inh 74 | AML12 tox img inactive | AML12 tox conf inactive
CCOC(=O)N1CCN(C(=O)CSCC(=O)Nc2nc(-c3ccc(-c4ccccc4)cc3)cs2)CC1	MrgX1 antagonist -6.4, Lipid droplet 82 | Lipid drop inh 76 | AML12 tox img inactive | AML12 tox conf inactive
CCn1cc(C(=O)N(CCC(C)C)c2c(N)n(Cc3ccccc3)c(=O)[nH]c2=O)c(=O)c2ccc(C)nc21	none
CCOc1ccc(C2C(C#N)=C(N)SC(N)=C2C#N)cc1OCC	none
Cc1ccc2cc(/C=N/NC(=O)[C@H]3C[C@@H]3c3ccccc3)c(Cl)nc2c1	Lipid droplet 75 | Lipid drop inh inactive | AML12 tox img inactive | AML12 tox conf inactive
Cc1ccc(-c2cc(C(=O)NC3=NCCS3)c3cc(Br)ccc3n2)o1	Lipid droplet 107 | Lipid drop inh inactive | AML12 tox img inactive
COc1ccc(N=NC2C(=O)N(c3ccccc3)N=C2C)cc1 (configuration not stated)	Lipid droplet 52 | Lipid drop inh 102 | AML12 tox img inactive | AML12 tox conf inactive
C/C(=C\c1cccc(Cl)c1Cl)C(=O)c1c(C)cc(C)[nH]c1=O	Lipid droplet 52 | Lipid drop inh inactive | AML12 tox img inactive
O=C(Cc1cccc2ccccc12)Nc1c(F)cccc1F	Lipid droplet 55 | Lipid drop inh 82 | AML12 tox img inactive | AML12 tox conf inactive
CCC1(CC)NC(=O)N(CC(=O)Nc2ccc(S(=O)(=O)N3CCOCC3)cc2)C1=O	none
CCOc1ccc(NC(=O)C2C3CCC4C(CCC32)C4(Cl)Cl)cc1 (configuration not stated)	none
COc1cc(NC(=O)c2oc3ccccc3c2C)ccc1NC(=O)c1ccco1	Lipid droplet 102 | Lipid drop inh 111 | AML12 tox img inactive | AML12 tox conf inactive
CCC(=O)N(CCO)Cc1cc2ccc(C)c(C)c2[nH]c1=O	none (no result: Lipid droplet)
CCOc1ccc(CCNC(=O)/C=C/c2ccco2)cc1OCC	Lipid droplet 81 | Lipid drop inh 105 | AML12 tox img inactive | AML12 tox conf inactive
CCCCN1C(=O)/C(=C/C=C2\Oc3ccccc3N2CC)SC1=S	Lipid droplet 69 (no result: MrgX1 ag, MrgX1 PAM, MrgX1 antagonist) | Lipid drop inh 113 | AML12 tox img inactive | AML12 tox conf inactive
C=CCNC(=S)Nc1cc(S(=O)(=O)N2CCOCC2)ccc1-n1cncn1	Lipid droplet 119 | Lipid drop inh inactive | AML12 tox img inactive
CCOc1ccc(CCNC(=O)COC(=O)c2cc(OC)c(OC)c(OC)c2)cc1OCC	Lipid droplet 75 | Lipid drop inh 109 | AML12 tox img inactive | AML12 tox conf inactive
CCC1(c2ccc(F)cc2)NC(=O)N(CC(=O)Nc2cc(S(=O)(=O)N(C)C)ccc2Cl)C1=O (configuration not stated)	none
CCOc1ccc(CCNC(=O)Nc2ccccc2C)cc1OCC	Lipid droplet 104 | Lipid drop inh 101 | AML12 tox img inactive | AML12 tox conf inactive
CCCc1nc2ccccc2c(C(=O)OCC(=O)NCc2ccc3c(c2)OCO3)c1CC	none
CCC1(c2ccc(F)cc2)NC(=O)N(CC(=O)NCC(=O)Nc2cccc(C)c2C)C1=O (configuration not stated)	none (no result: Lipid droplet)
CC1=NN(c2ccccc2)C(=O)C1N=Nc1ccccc1 (configuration not stated)	none

Source: PubChem
